Broadly, the stoichiometry N is the number of molecules, sites or subunits per partner or assembly.

Consider 10 molecules from article PMC6995037 (Biochemistry, 2015).

The labels stand for the following.
B2: LC8 (natural protein)
chain: MSDRKAVIKNADMSEEMQQDAVDCATQALEKYNIEKDIAAYIKKEFDKKYNPTWHCIVGRNFGSYVTHETRHFIYFYLGQVAILLFKSG
B3: Chica_(410–478) (domain or fragment, human, UniProt Q9H4H8 410-478, looked up)
chain: QTSITTACAGTQTAVITRIASSQTTIWSRSTTTQTDMDENILFPRGTQSTEGSPVSKMSVSRSSSLKSS

The target of experiment [1] is T1, LC8 (Drosophila melanogaster, UniProt Q24117). Briefly: Isothermal titration calorimetry of LC8 binding to Chica motif peptides. To be noted: for relative affinity, in words: comparison between Chica motif peptides; for fold weaker affinity than QT1p: relative to QT1p (Kd 0.4 μM). The method in brief:
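Synthetic peptides of Chica motifs, with added non-native N-terminal residues for solubility and A280 quantitation, at 280–300 μM final in 50 mM sodium phosphate, 50 mM NaCl, 0.5 mM sodium azide, pH 7.5. Titrated into 30–35 μM LC8 in the cell at 25 °C. Peak areas were fitted to a single-site model for N, Kd, ΔH and ΔS. Values are the average of three independent experiments.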
A general note: Isothermal titration calorimetry measures the heat released or taken up as one component is titrated into another.

Experiment [2] deals with T1, LC8. To be noted: read-out: binding affinity; Pak1; cited from earlier work.
Experiment [3] deals with B2. Briefly: ITC.
Experiment [4] concerns the target T1, LC8. The conditions noted are these: of 17 motifs; cited from earlier work.
The target in experiment [5] is B3. Briefly: ITC.
Experiment [6] addresses B2. Briefly: ITC. The source holds these as a separate data set.

“Also recorded” adds a separate entry of the source. Like-named read-outs stand apart in the source and are kept apart here. No end group written: not given here.

For SYTTACAGTQTAV [QT3p], the “binding to LC8, in words” value in experiment [1] (ITC, 25 °C, pH 7.5) was “too weak to be measured accurately by ITC; also recorded: immeasurably weak”.
Consider SYWSRSTTTQTDM [QT4p], for which, in experiment [1] (ITC), the “relative affinity, in words” value is “bind LC8 with a similar affinity”. The “fold weaker affinity than QT1p” value in experiment [1] is listed as “over 10 fold”.
As for “Pak1: LC8 recognition motif of Pak1 (TPTRDVATSP)”, the Kd in experiment [2] is 42.7 µM.
SYSVSEVGTQTSI [QT2p]: the “relative affinity, in words” value in experiment [1] (ITC, listed as QT2) is listed as “bind LC8 with a similar affinity”. In experiment [1], the “fold weaker affinity than QT1p” value was “over 10 fold”.
As to SYRKAIDAATQTEE [QT1p], in experiment [3], the dH was -6.8 ± 0.2 kcal/mol and the “stoichiometry N” value was found to be 1.

B1: ASCIZ: transcription factor ASCIZ with 17 motifs (protein, UniProt O43313 1-823, looked up)
ATM interactor: MAASEAAAAAGSAALAAGARAVPAATTGAAAAASGPWVPPGPRLRGSRPRPAGATQQPAVPAPPAGELIQPSVSELSRAVRTNILCTVRGCGKILPNSPALNMHLVKSHRLQDGIVNPTIRKDLKTGPKFYCCPIEGCPRGPERPFSQFSLVKQHFMKMHAEKKHKCSKCSNSYGTEWDLKRHAEDCGKTFRCTCGCPYASRTALQSHIYRTGHEIPAEHRDPPSKKRKMENCAQNQKLSNKTIESLNNQPIPRPDTQELEASEIKLEPSFEDSCGSNTDKQTLTTPPRYPQKLLLPKPKVALVKLPVMQFSVMPVFVPTADSSAQPVVLGVDQGSATGAVHLMPLSVGTLILGLDSEACSLKESLPLFKIANPIAGEPISTGVQVNFGKSPSNPLQELGNTCQKNSISSINVQTDLSYASQNFIPSAQWATADSSVSSCSQTDLSFDSQVSLPISVHTQTFLPSSKVTSSIAAQTDAFMDTCFQSGGVSRETQTSGIESPTDDHVQMDQAGMCGDIFESVHSSYNVATGNIISNSLVAETVTHSLLPQNEPKTLNQDIEKSAPIINFSAQNSMLPSQNMTDNQTQTIDLLSDLENILSSNLPAQTLDHRSLLSDTNPGPDTQLPSGPAQNPGIDFDIEEFFSASNIQTQTEESELSTMTTEPVLESLDIETQTDFLLADTSAQSYGCRGNSNFLGLEMFDTQTQTDLNFFLDSSPHLPLGSILKHSSFSVSTDSSDTETQTEGVSTAKNIPALESKVQLNSTETQTMSSGFETLGSLFFTSNETQTAMDDFLLADLAWNTMESQFSSVETQTSAEPHTVSNF
Take B1: the “number of motifs that bind LC8” value in experiment [4] is 11.
Turning to B2, in experiment [5], the dH is -7.6 ± 0.2 kcal/mol and the “stoichiometry N” value was determined as 3.
Molecule B3 yielded a Kd in experiment [6] of 0.4 ± 0.1 µM.
As to SYSVSEVGTQTSI [QT2p], in experiment [3], the Kd came out at 6.3 ± 0.4 µM, the dH is -8.5 ± 1.1 kcal/mol and the “stoichiometry N” value amounted to 1.
The corresponding values for SYWSRSTTTQTDM [QT4p] are 5.2 ± 0.1 µM, -8.2 ± 0.1 kcal/mol and 1.
